# Assay outcomes from PubChem BioAssay.
# Neddyl block – inhibitors of cullin neddylation, primary screen, biochemical, TR-FRET, uHTS, NAE and Ubc12; NEDD8-conjugating enzyme Ubc12 (Homo sapiens) + NEDD8-activating enzyme E1 regulatory …; inhibition, % at 25 µM; actives 0.58% (n = 360,000); in the data active = inhibition above about 36%
# H9c2 protect – cardioprotection against H2O2-induced cell death, primary screen, uHTS, H9c2 cells, ATPLite luminescence; H9c2 cardiomyocytes, H2O2 injury protection, 2 h; protection from H2O2 cell death, % at 20 µM; actives 0.63% (n = 360,000); AID 588492, 2011;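 active = compounds giving at least 50% protection of heart cells from peroxide-induced death in the single-dose screen, raw or plate-pattern-corrected value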;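 also: 0% = DMSO wells with peroxide and 100% = DMSO wells without peroxide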
# ARFGAP1 inh – inhibitors of rat ARFGAP1 GAP activity, primary screen, biochemical, fluorescence polarization, GDP tracer; inhibition, % at 16.5 µM; Arfgap1-stimulated ARF1 GTP hydrolysis, GDP FP detection; ADP-ribosylation factor GTPase-activating protein 1 (Rattus norvegicus), Q62848; AID 651572, 2012; actives 0.26% (n = 360,000);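 active = inhibition above a per-plate limit, mean inhibition of low control wells plus 3 SD, cut at about 25% in these data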;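 also: 0% = DMSO wells with enzyme and 100% = wells lacking Arfgap1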
# Target sequence (Q62848 1-136 limits assumed): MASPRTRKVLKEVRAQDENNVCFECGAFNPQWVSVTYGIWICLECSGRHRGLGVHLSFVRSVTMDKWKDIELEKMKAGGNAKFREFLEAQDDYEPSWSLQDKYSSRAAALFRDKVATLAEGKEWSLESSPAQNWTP
#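 system = rat Arfgap1 catalytic domain, aa 1-136 | technique = FP, GDP Alexa 633 tracer displaced from anti-GDP antibody, 620/688 nm | compound = one concentration, 16.5 µM, DMSO 1.26% | medium = HEPES-based buffer, pH 7.5 | timing = compound-enzyme preincubation 20 min, reaction 120 min, detection 60 min, 25 °C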
# ASAP1 inh – inhibitors of human ASAP1 ArfGAP activity, primary screen, biochemical, fluorescence polarization; Arf-GAP with SH3 domain, ANK repeat and PH domain-containing protein 1 (Homo sapiens), …; ASAP1-stimulated ARF1 GTP hydrolysis, GDP FP detection; inhibition, % at 16.5 µM; actives 0.19% (n = 360,000); in the data active = inhibition above about 25%;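 also: 0% = vehicle with enzyme and substrate and 100% = no enzyme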
# Neddyl inh conf – blockade of NEDD8 conjugation to cullin – biochemical, TR-FRET, single concentration, confirmation; calls only at 25 µM; TR-FRET cullin neddylation biochemical assay; actives 13% (n = 1,800); shares compounds with Neddyl block; in the data active = inhibition above about 40%;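 also: neddylation substrate is the cullin 1 ring ligase complex with SKP2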
# * = called active by the depositor; i = inactive; . = no result shown; + = active, no number. Hits are enriched below; roughly 1.6% of the tested compounds scored in any of these assays.
SMILES,Neddyl block,H9c2 protect,ARFGAP1 inh,ASAP1 inh,Neddyl inh conf
Cc1ccc(Cn2c(=N)c(C(=O)NCCN3CCOCC3)cc3c(=O)n4ccccc4nc32)cc1,62*,29,10,-10,+
CCN(CC(=O)Nc1c(F)cccc1F)C(=O)c1ccc(OC)c(S(=O)(=O)NC2CCCC2)c1,7,-2,-13,11,.
O=C1CCC(C(=O)OCC(=O)N2N=C3/C(=C\c4ccccc4)CCCC3C2c2ccccc2)N1 (stereo not drawn),18,-4,-13,-3,.
CC(=O)Nc1ccc(C=NNC(=O)c2ccc(NS(=O)(=O)c3cccs3)cc2)cc1,21,-5,6,-6,.
Cn1cc(-c2cccc(Cl)c2)cc(C#N)c1=O,39*,-1,-7,1,i
CN(C)CCNC(=O)c1cccc(-c2cnc3c(NC=O)cc(-c4ccccc4F)cn23)c1,13,-14,18,0,.
O=C1Nc2ccc(S(=O)(=O)N3CCCC3)c3cccc1c23,40*,-5,9,-4,i
Cc1ccc(-c2n[nH]c(=O)c3ccccc23)cc1S(=O)(=O)Nc1ccc(F)cc1,-9,46,-9,2,.
O=C(N/N=C/c1cn(-c2ccccc2)nc1-c1cccnc1)c1cccnc1,-4,52*,-6,6,.
CCOC(=O)C(=CNc1ccc(O)c(C(=O)OC)c1)C(=O)OCC,43*,16,3,-2,i
COc1ccc(/C=C/C(=O)NCc2ccc3c(c2)OCO3)cc1OC,42*,-5,9,-4,i
N#Cc1ccc(NC(=O)c2cc(=O)c3ccccc3o2)cc1,41*,3,3,-11,i
Cc1oc2cc(O)ccc2c(=O)c1Oc1ccccc1,.,7,1,2,.
O=c1c[n+]([O-])c2ccccc2n1OCc1c(F)cccc1F,42*,17,10,11,+
Nc1cc2c(cc1Br)[nH]c(=O)c1ccccc12,-48,17,14,-3,.
CC(C)[C@H](NC(=O)c1ccccc1)C(=O)OCC(=O)/C=C1/N(C)c2ccccc2C1(C)C,35,-28,1,8,.
COc1ccc2nc3c(nc2c1)CCCC3,46*,-1,-14,1,+
O=C(NNc1c2ccccc2nc2ccccc12)c1ccc(O)cc1,-79,43,-1,16,.
COc1ccc(CC(NC(C)=O)C(=O)NC2CCN(c3nc(C)cc(C)c3C#N)CC2)c(OC)c1 (stereo not drawn),41*,6,-4,2,i
CC1(c2nnnn2Cc2ccccc2)CCC(=O)N1Cc1ccco1 (stereo not drawn),14,.,-13,5,.
CCOC(=O)Cc1c(C)nc2c(-c3ccc(Cl)cc3)c[nH]n2c1=O,.,52*,-8,-3,.
COc1ccccc1/C=C/C=N/n1c(-c2n[nH]c3c2CCC3)n[nH]c1=S,0,-5,11,-4,.
COc1ccccc1CN1Cc2ccccc2Oc2ccccc2S1(=O)=O,.,.,2,-12,.
CCN(CC)Cc1c(O)ccc2c(-c3ccccc3)cc(=O)oc12,42*,-4,9,6,i
COc1ccc(/C=N\NC(=O)c2ccc(-c3ccccc3)cc2)cc1COC(C)=O,47*,6,0,3,i
Cc1cc(C)n2nc3ccccc3c2n1,42*,6,12,-2,i
CC1(C(=O)NS(=O)(=O)c2ccccc2Cl)CCN1C(=O)CC1CCCC1 (stereo not drawn),5,-2,4,-5,.
Cc1ccccc1CC(=O)Nc1ccc2c(C)cc(=O)oc2c1,44*,6,2,-5,i
COc1ccc2sc(NC(=O)c3ccco3)nc2c1,40*,-21,-6,-1,i
COc1ccc(CCNC(=O)C2(C)CCC(=O)N2Cc2ccc(F)cc2Cl)cc1OC (stereo not drawn),52*,4,13,-8,i
